GPR7 antagonist = blocks human GPR7 receptor signaling. GPR7-expressing cells, fluorescence antagonist assay. inhibition, % at 4.4 µM. hit rate 1.1% among 290,000; in the data active = inhibition above about 16%, passing the limit was not always enough;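 note: cells stimulated with the agonist NPW; 0% = agonist with vehicle and 100% = vehicle without agonist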
Target sequence (P48145 whole entry, looked up): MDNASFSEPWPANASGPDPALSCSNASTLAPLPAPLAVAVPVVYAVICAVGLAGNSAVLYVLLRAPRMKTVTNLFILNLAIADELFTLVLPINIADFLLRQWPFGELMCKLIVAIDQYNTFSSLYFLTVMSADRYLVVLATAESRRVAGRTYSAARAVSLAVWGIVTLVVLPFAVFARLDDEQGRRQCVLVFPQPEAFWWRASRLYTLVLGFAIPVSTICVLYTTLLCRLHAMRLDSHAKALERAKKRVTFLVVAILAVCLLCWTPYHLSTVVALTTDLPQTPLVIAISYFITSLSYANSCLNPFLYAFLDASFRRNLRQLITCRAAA
TAAR1 ag = human TAAR1 agonism | Q96RJ0 | CHO RD-HGA16 TAAR1, Fluo-8 calcium fluorescence; vehicle wells 0%, saturating PEA agonist 100% | activation, % at 3 µM | hit rate 0.99% among 360,000 | AID 624467;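 active = activation above the mean activation of all test compounds in the run plus 3 SD, cut at about 38% in these data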
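Test system: RD-HGA16 (CHO) cells co-expressing Gα16 and hTAAR1 / Benchmarks: DMSO vehicle as 0%, PEA at EC100 as 100% / Repeats: no replicates (n 1) / Measure: % activation from peak over basal fluorescence ratio, DMSO-to-PEA scaled / Timing: 17-24 h plating, Fluo-8 75 min 37 °C, 30 min RT / Technique: kinetic Fluo-8 calcium fluorescence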
TAAR1 antag = antagonists of human TAAR1 | Q96RJ0 | CHO RD-HGA16 TAAR1, Fluo-8 calcium fluorescence, antagonist | inhibition, % at 3 µM | hit rate 1.5% among 360,000;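 active = inhibition above a per-plate cutoff, the mean inhibition of test compounds on that plate plus 3 SD, cut at about 49% in these data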;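 note: 0% = DMSO plus EC80 beta-PEA response and 100% = DMSO alone without agonist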
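Test system: CHO RD-HGA16 cells bearing hTAAR1 | Reagent: β-PEA, EC80 | Compound dosing: 3 µM, single point | Schedule: Dye loading 75 min at 37 °C, then 30 min room temperature | Signal: Calcium fluorescence with Fluo-8 | Evaluation: Percent inhibition of PEA-evoked calcium signal, max/basal emission ratio | Control set: DMSO-only wells and EC80 β-PEA-stimulated wells | Repeats: Singlicate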
OX1R antag-1 = antagonists of human orexin 1 receptor. O43613. CHO/OX1R cells, Fluo-8 calcium fluorescence, orexin A. inhibition, % at 5 µM. hit rate 0.43% among 330,000;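 active = inhibition above its plate's threshold, mean inhibition of all tested compounds on the plate plus 3 SD, cut at about 37% in these data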;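 note: 0% = orexin A challenge wells and 100% = SB-334867-A antagonist wells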
Target sequence (O43613 whole entry, looked up): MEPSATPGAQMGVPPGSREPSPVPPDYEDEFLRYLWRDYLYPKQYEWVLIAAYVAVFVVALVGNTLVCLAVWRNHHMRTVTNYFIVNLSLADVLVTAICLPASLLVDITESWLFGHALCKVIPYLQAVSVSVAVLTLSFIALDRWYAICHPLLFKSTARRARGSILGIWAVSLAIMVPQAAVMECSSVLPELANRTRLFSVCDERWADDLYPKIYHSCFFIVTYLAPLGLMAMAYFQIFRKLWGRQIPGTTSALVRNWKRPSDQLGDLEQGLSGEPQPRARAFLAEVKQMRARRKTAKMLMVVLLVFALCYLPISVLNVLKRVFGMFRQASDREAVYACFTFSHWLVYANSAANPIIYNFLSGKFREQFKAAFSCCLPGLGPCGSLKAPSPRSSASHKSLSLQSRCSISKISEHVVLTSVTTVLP
CHO parental Ca = counter-screen: ATP calcium response change in parental CHO cells | parental CHO-K1, ATP-induced calcium, Fluo-8 fluorescence | hit rate 0.63% among 330,000 | inhibition, % at 5.6 µM;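 active = inhibition above that plate's mean sample inhibition plus 3 SD, cut at about 26% in these data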;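 note: 0% = ATP-challenged DMSO wells and 100% = DMSO wells without ATP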
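Measured by: calcium-sensitive Fluo-8 fluorescence / Test system: CHO parental line / Controls: ATP-challenged DMSO wells low, unchallenged DMSO wells high / Measure: % inhibition / Compound: single nominal dose of 5.6 µM per compound / Replicates: single well per compound, no replicates / Reagent: ATP as calcium-mobilizing challenge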
OX1R antag-2 = blocks the human orexin 1 receptor. O43613. OX1R-expressing cells, FRET antagonist read-out. inhibition, % at 6.6 µM. hit rate 1.8% among 330,000. AID 485270; in the data active = inhibition mostly above about 38%, no sharp cut-off; inactive = mostly below about 40%;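 note: 0% = agonist challenge alone and 100% = reference antagonist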
TAAR1 nonsel count = nonselective antagonism, TAAR1 counter-screen | shares compounds with TAAR1 antag | counterscreen cell line, calcium fluorescence, antagonist mode | inhibition, % at 3 µM | hit rate 77% among 2,400 | AID 651780; in the data active = inhibition above about 22%;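 note: CHO-Ga16 host cells stimulated with ATP at an EC80 level; 0% = agonist EC80 plus vehicle and 100% = vehicle without agonist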
TAAR1 antag conf = human TAAR1 antagonism, confirmed. shares compounds with TAAR1 antag. TAAR1-expressing cells, fluorescence antagonist read-out. inhibition, % at 3 µM. hit rate 40% among 2,400; in the data active = inhibition above about 49%;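 note: CHO-Ga16 host cells challenged with agonist PEA near its EC80; 0% = agonist at EC80 plus vehicle and 100% = vehicle with no agonist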
Ga16 nonsel ag = counter-screen for TAAR1 antagonists: nonselective Ga16 agonists. AID 651953. shares compounds with TAAR1 antag. activation, % at 3 µM. Ga16-expressing cells, calcium fluorescence, agonist counterscreen. hit rate 18% among 2,400; in the data active = activation above about 12%;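 note: 0% = vehicle wells and 100% = saturating stimulus response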
TAAR1 ag count = TAAR1 agonism, antagonist counter-screen; shares compounds with TAAR1 antag; hTAAR1 cell line, fluorescence activation, agonist mode; activation, % at 3 µM; hit rate 2% among 2,400; AID 651955; in the data active = activation above about 37%;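 note: CHO cells stably expressing TAAR1 with calcium dye readout; 0% = DMSO vehicle and 100% = full agonist response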
* marks the source's active call; other numbers are inactive results; nt = no result given. Rows were chosen to be rich in hits. Some 4.5% of all compounds tested hit in one or more screens of this group.

SMILES	GPR7 antagonist	TAAR1 ag	TAAR1 antag	OX1R antag-1	CHO parental Ca	OX1R antag-2	TAAR1 nonsel count	TAAR1 antag conf	Ga16 nonsel ag	TAAR1 ag count
Cc1ccccc1OCC(=O)N=Nc1c(O)n(C)c2ccccc12	-12	6	54*	-15	-17	25	27*	46	6	9
COCCn1c(SCC#N)nnc1-c1ccccc1O	-4	6	-2	-5	0	6	nt	nt	nt	nt
CCN(CC)c1ncnc2scc(C3COc4ccccc4O3)c12 (stereo not drawn)	-9	7	53*	-22	-8	15	8	36	3	9
COc1ccc(S(=O)(=O)N(C)CC(=O)NCc2ccccc2)cc1OC	-10	-4	92*	-18	-16	2	-1	-4	0	0
CCOC(=O)c1ccc(N=C2SC(C(=O)NC)CC(=O)N2Cc2ccc(F)cc2)cc1 (stereo not drawn)	-8	6	-18	-4	-1	15	nt	nt	nt	nt
COc1ccc(C2C(C(=O)N3CCN(c4ccccn4)CC3)CC(=O)N2c2ccc(OC)cc2)cc1 (stereo not drawn)	-9	20	57*	-12	-17	43	26*	46	13*	12
COc1ccc(C(=O)NNC(=O)c2cc3cc(OC)ccc3oc2=O)cc1	-8	9	-31	-11	1	31	nt	nt	nt	nt
COc1ccc(OC)c(CN2C(=O)c3ccccc3C2c2nnnn2-c2c(C)cccc2C)c1 (stereo not drawn)	nt	0	-21	nt	nt	nt	nt	nt	nt	nt
O=C1NC[C@@H](CCCCN2CCN(CCc3ccc(O)cc3)C(=O)C2=O)N(CCc2ccc(O)cc2)C1=O	nt	3	-18	nt	nt	nt	nt	nt	nt	nt
CCN(C(=O)COC(=O)c1ccccc1NCc1ccco1)c1c(N)n(Cc2ccccc2)c(=O)[nH]c1=O	nt	5	-2	nt	nt	nt	nt	nt	nt	nt
O=C(NCC1CCCO1)c1cc2c([nH]c3ccccc32)c(-c2cccc(Br)c2)n1 (stereo not drawn)	-2	2	75*	-3	-5	22	34*	58*	5	7
CCN1CC2=C(OC(N)=C(C#N)C2c2cccs2)/C(=C/c2cccs2)C1 (stereo not drawn)	-9	18	34	-20	-30	15	nt	nt	nt	nt
CCOC(=O)c1ccc(-c2ccc(/C=N/NC(=O)CN(c3ccccc3Br)S(C)(=O)=O)o2)cc1	-8	5	57*	-11	-1	10	29*	33	8	12
COc1ccc(-n2nc(C(=O)NCC(=O)N3CCN(c4ccccc4)CC3)c3ccccc3c2=O)cc1OC	-11	8	36	-39	-20	17	nt	nt	nt	nt
O=C(NCc1cccs1)c1ccc2sc(COCCO)nc2c1	nt	5	3	nt	nt	nt	nt	nt	nt	nt
Cc1nc2ccc(Br)cc2c(=O)n1Cc1cccs1	nt	9	-11	-15	-8	12	nt	nt	nt	nt
Cn1c(CC(O)c2nc3ccccc3n2C)nc2ccccc21 (stereo not drawn)	nt	2	-4	nt	nt	nt	nt	nt	nt	nt
CC(=O)c1ccc(NC(=O)N2CCCC(C(=O)c3ccc4c(c3)OCO4)C2)cc1 (stereo not drawn)	-8	10	49*	-33	-8	18	22*	35	11	11
COc1ccc(NC(=O)C2CCCN(S(=O)(=O)c3cccc4cccnc34)C2)c(OC)c1 (stereo not drawn)	-12	7	65*	-32	-22	14	23*	29	7	7
COc1cccc(-c2nc(C(=O)NCC3CCCO3)cc3c2[nH]c2ccccc23)c1 (stereo not drawn)	1	1	77*	-27	-6	18	26*	41	5	2
Cc1ccc(C)c(OCCC(=O)NNC(=O)c2ccccc2F)c1	nt	2	-18	0	-4	13	nt	nt	nt	nt
CNC(=O)Nc1ccc(S(N)(=O)=O)cc1	-4	0	-6	-18	7	3	nt	nt	nt	nt
COc1ccc(/C=C2\Oc3ccccc3C2=O)cc1	nt	13	0	1	-10	22	nt	nt	nt	nt
COc1ccc(/C=N/NC(=O)c2cccc(NC(=O)c3ccc(Cl)cc3)c2)c(OC)c1	-4	4	57*	-14	-14	14	29*	48	5	4
CCOc1ccc(-c2c(C)sc3nc[nH]c(=O)c23)cc1	-13	14	76*	-10	-1	15	26*	47	8	7
SMILES	GPR7 antagonist	TAAR1 ag	TAAR1 antag	OX1R antag-1	CHO parental Ca	OX1R antag-2	TAAR1 nonsel count	TAAR1 antag conf	Ga16 nonsel ag	TAAR1 ag count
CN1C[C@@H]2[C@@H]3C(=O)N(Cc4ccccc4)C(=O)[C@@H]3[C@](Cc3ccccc3)(C1=O)N2C(=O)c1ccc(F)cc1	nt	0	13	nt	nt	nt	nt	nt	nt	nt
CNC(=O)c1ccsc1NC(=O)c1sc2ccccc2c1Cl	-8	10	71*	-20	7	56*	35*	50*	9	4
COc1ccc(Sc2ccc(-c3nc4cnccn4c3NC3CCCCC3)cc2OC)cc1	nt	10	58*	10	-10	5	29*	41	4	4
O=C(Cc1cccs1)N[C@@H]1c2ccccc2CC[C@H]1OCc1ccccc1	nt	-2	-5	11	-1	6	nt	nt	nt	nt
COc1ccc(CN(C)C[C@H]2Oc3c(NC(=O)Nc4ccccc4)cccc3C(=O)N([C@H](C)CO)C[C@@H]2C)cc1	nt	19	61*	-10	-28	8	25*	41	11	10
CCc1nc2ccc(C(=O)NCCOc3ccc(OC)cc3)cn2c1N(C)Cc1cccs1	nt	0	62*	nt	nt	nt	29*	33	5	1
CN(Cc1ccc(F)cc1)C(=O)C(Cc1ccccc1)NC(=O)c1ccccc1 (stereo not drawn)	nt	9	67*	-20	-24	41	27*	55*	9	7
Cc1ccc(S(=O)(=O)N2[C@@H](CO)CO[C@H]2CC(=O)c2cccs2)cc1	nt	-1	-21	nt	nt	nt	nt	nt	nt	nt
Cc1cc(C)c(C)c(S(=O)(=O)N2CCN(C(=O)c3cc(=O)[nH]c4ccccc34)CC2)c1C	11	30	55*	-20	-1	24	34*	56*	13*	13
COP(=O)(OC)C(Nc1ccc([N+](=O)[O-])cc1)c1ccccc1 (stereo not drawn)	8	3	-1	-7	-19	11	nt	nt	nt	nt
Cc1ccccc1Nc1nc(N)nc(COC(=O)c2cccc(S(=O)(=O)N(C)C)c2)n1	-1	13	7	-25	-15	22	nt	nt	nt	nt

Source: PubChem
